The term inhibition denotes the percentage by which the read-out fell short of the control. A word on the IC50: it is the concentration that gives 50% inhibition.

Active and inactive are the calls of the source. No cut-off for these calls is given here.

The values that follow come from ChEMBL document CHEMBL4828723, “Synthesis and Biological Evaluation of Falcarinol-Type Analogues as Potential Calcium Channel Blockers” (J Nat Prod, 2021).

Data set [1] has as its system PC-12. The experiment in a line: Neuroprotective activity against NaN3-induced cell injury in rat PC12 cells assessed as cell survival rate at 40 uM measured after 24 hrs by CCK-8 assay (reference value: 50%). It counts as functional. Conditions: read-out: Survival.
Data set [2] deals with PC-12. The experiment in a line: Neuroprotective activity against NaN3-induced cell injury in rat PC12 cells assessed as cell survival rate at 20 uM measured after 24 hrs by CCK-8 assay (reference value: 50%). It counts as functional. Conditions: read-out: Survival. In general terms: Formazan colour is commonly taken as a measure of viable cells.
For data set [3], the system named is PC-12. The experiment in a line: Neuroprotective activity against NaN3-induced cell injury in rat PC12 cells assessed as cell survival rate at 5 uM measured after 24 hrs by CCK-8 assay (reference value: 49.9 to 52%). The class given is functional. The following applies: read-out: Survival.
Data set [4] concerns PC-12. Description: Neuroprotective activity against NaN3-induced cell injury in rat PC12 cells assessed as cell survival rate at 10 uM measured after 24 hrs by CCK-8 assay (reference value: 49.9 to 52%). It counts as functional. Conditions: read-out: Survival.
Data set [5] relates to PC-12. Description: Neuroprotective activity against NaN3-induced cell injury in rat PC12 cells assessed as cell survival rate at 100 uM measured after 24 hrs by CCK-8 assay (reference value: 49.9 to 52%). Conditions: read-out: Survival. It counts as functional.
For data set [6], the system named is PC-12. The experiment in a line: Neuroprotective activity against NaN3-induced cell injury in rat PC12 cells assessed as cell survival rate at 40 uM measured after 24 hrs by CCK-8 assay (reference value: 49.9 to 52%). The class given is functional. The following applies: read-out: Survival.
The subject of data set [7] is PC-12. The experiment in a line: Neuroprotective activity against NaN3-induced cell injury in rat PC12 cells assessed as cell survival rate at 80 uM measured after 24 hrs by CCK-8 assay (reference value: 49.9 to 52%). The class given is functional. The following applies: read-out: Survival.
Data set [8] deals with PC-12. The experiment in a line: Neuroprotective activity against NaN3-induced cell injury in rat PC12 cells assessed as cell survival rate at 20 uM measured after 24 hrs by CCK-8 assay (reference value: 49.9 to 52%). It counts as functional. The following applies: read-out: Survival.
Data set [9] relates to PC-12. Description: Neurotrophic activity in rat PC12 cells assessed as cell survival rate at 1 uM measured after 24 hrs by CCK-8 assay (reference value: 50%). Conditions: PC-12, 24 h.
The target of data set [10] is T1, Cav1.2 (L-type calcium channel alpha1c/beta2a/alpha2delta1) (Homo sapiens, UniProt P54289+Q08289+Q13936). The experiment in a line: Inhibition of human alpha1c/beta2a/alpha2delta1 Cav1.2 expressed in HEK293 cells assessed as time course of inhibition of membrane potential measured after washout with external solution at 100 uM by manual patch clamp technique. It counts as cell-based. In short, it runs like this: (§1)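 HEK-293 cells stably expressing hCav1.2 (α1C/β2a/α2δ1), induced with tetracycline 1 μg/mL for 24 h. Perforated whole-cell manual patch clamp (amphotericin B 250 μg/mL in pipette; Cs-methanesulfonate internal, pH 7.2) at 24 °C. Holding potential −90 mV, 1000 ms prepulse inactivating 20% of channels, then a 50 ms step to 0 mV, repeated every 15 s. I_Ca-L followed over time, then washout with external solution. Final ethanol/DMSO ≤1.00%.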
On the technique in general: The patch-clamp technique gives a direct electrical read-out from membranes.

Data set [11] addresses T1, Cav1.2 (L-type calcium channel alpha1c/beta2a/alpha2delta1). Description: Inhibition of human alpha1c/beta2a/alpha2delta1 Cav1.2 expressed in HEK293 cells assessed as time course of inhibition of membrane potential measured after washout with external solution at 10 uM by manual patch clamp technique. The class given is cell-based. In outline:
as §1

Data set [12] has as its target L-type calcium channel alpha-1c/beta-2/alpha2delta-1 (Homo sapiens, UniProt P54289+Q08289+Q13936). The experiment in a line: Inhibition of human alpha1c/beta2a/alpha2delta1 Cav1.2 expressed in HEK293 cells assessed as time course of inhibition of membrane potential measured after washout with external solution by manual patch clamp technique. It counts as cell-based. In short, it runs like this:
as §1

Data set [13] concerns PC-12. Description: Neuroprotective activity against NaN3-induced cell injury in rat PC12 cells assessed as cell survival rate at 5 uM measured after 24 hrs by CCK-8 assay (reference value: 50%). The class given is functional. Conditions: read-out: Survival.
The test system of data set [14] is PC-12. The experiment in a line: Neuroprotective activity in rat PC12 cells assessed as prevention of NaN3-induced decrease in SOD release at 5 to 20 uM measured (reference value: 54 U/mg of protein). The class given is functional. Conditions: dose 5-20 µM.
In data set [15] the test system is PC-12. The experiment in a line: Neuroprotective activity against NaN3-induced cell injury in rat PC12 cells assessed as cell survival rate at 10 uM measured after 24 hrs by CCK-8 assay (reference value: 50%). The class given is functional. Conditions: read-out: Survival.
Data set [16] deals with PC-12. Description: Neuroprotective activity in rat PC12 cells assessed as reduction in NaN3-induced LDH release at 5 to 10 uM measured by LDH release assay (reference value: 411.84 to 416.67 U/L). It counts as functional. The following applies: dose 5-10 µM.
The test system of data set [17] is PC-12. The experiment in a line: Neuroprotective activity in rat PC12 cells assessed as reduction in NaN3-induced MDA release at 5 uM measured (reference value: 253 nmol/mL). It counts as functional.
Data set [18] concerns the target T1, Cav1.2 (L-type calcium channel alpha1c/beta2a/alpha2delta1). The experiment in a line: Inhibition of human alpha1c/beta2a/alpha2delta1 Cav1.2 expressed in HEK293 cells assessed as time course of inhibition of membrane potential measured after washout with external solution at 30 uM by manual patch clamp technique. It counts as cell-based. In short, it runs like this:
as §1

Data set [19] has as its system PC-12. Description: Neuroprotective activity in rat PC12 cells assessed as reduction in NaN3-induced LDH release at 4 uM measured by LDH release assay (reference value: 411.84 to 416.67 U/L). The class given is functional. In short, it runs like this:
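PC12 injury model: glucose-free, serum-free RPMI 1640. Pretreatment 4 μM, 1 h before NaN3, then 24 h with NaN3. Cells disrupted by ultrasonication and centrifuged at 10 000 rpm for 10 min at 4 °C. Supernatant LDH measured with a commercial kit, in U/L. n = 3 independent experiments.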

The subject of data set [20] is PC-12. The experiment in a line: Neuroprotective activity against NaN3-induced cell injury in rat PC-12 cells assessed as cell survival rate at 2 to 8 uM measured after 24 hrs by CCK-8 assay (reference value: 50%). It counts as functional. Conditions: dose 2-8 µM.
Data set [21] concerns the target L-type calcium channel alpha-1c/beta-2/alpha2delta-1 (Homo sapiens, UniProt P54289+Q13936+Q08289). Description: Irreversible inhibition of human alpha1c/beta2a/alpha2delta1 Cav1.2 expressed in HEK293 cells assessed as decrease in membrane potential measured after washout with external solution at 100 uM by manual patch clamp technique. It counts as cell-based. Conditions: hek293, 100 µM. In short, it runs like this: as §1

Data set [22] has as its system PC-12. Description: Neuroprotective activity in rat PC12 cells assessed as prevention of NaN3-induced apoptosis at 5 to 10 uM measured after 24 hrs by Hoechst staining based assay. The class given is functional, cell-based. The following applies: dose 5-10 µM. In outline:
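PC12 cells plated at about 1 × 10⁵ per well and cultured overnight. Pretreated 1 h with 5, 10 or 20 μM compound, then NaN₃ for 24 h in glucose-free, serum-free RPMI 1640 after two washes in glucose-free EBSS pH 7.5. Cells fixed 30 min in methanol, stained with Hoechst 33258 for 10 min at 37 °C in the dark, and scored for nuclear morphology by fluorescence microscopy (ex 350/em 461 nm).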

T1 sequence (P54289 25-956 limits assumed): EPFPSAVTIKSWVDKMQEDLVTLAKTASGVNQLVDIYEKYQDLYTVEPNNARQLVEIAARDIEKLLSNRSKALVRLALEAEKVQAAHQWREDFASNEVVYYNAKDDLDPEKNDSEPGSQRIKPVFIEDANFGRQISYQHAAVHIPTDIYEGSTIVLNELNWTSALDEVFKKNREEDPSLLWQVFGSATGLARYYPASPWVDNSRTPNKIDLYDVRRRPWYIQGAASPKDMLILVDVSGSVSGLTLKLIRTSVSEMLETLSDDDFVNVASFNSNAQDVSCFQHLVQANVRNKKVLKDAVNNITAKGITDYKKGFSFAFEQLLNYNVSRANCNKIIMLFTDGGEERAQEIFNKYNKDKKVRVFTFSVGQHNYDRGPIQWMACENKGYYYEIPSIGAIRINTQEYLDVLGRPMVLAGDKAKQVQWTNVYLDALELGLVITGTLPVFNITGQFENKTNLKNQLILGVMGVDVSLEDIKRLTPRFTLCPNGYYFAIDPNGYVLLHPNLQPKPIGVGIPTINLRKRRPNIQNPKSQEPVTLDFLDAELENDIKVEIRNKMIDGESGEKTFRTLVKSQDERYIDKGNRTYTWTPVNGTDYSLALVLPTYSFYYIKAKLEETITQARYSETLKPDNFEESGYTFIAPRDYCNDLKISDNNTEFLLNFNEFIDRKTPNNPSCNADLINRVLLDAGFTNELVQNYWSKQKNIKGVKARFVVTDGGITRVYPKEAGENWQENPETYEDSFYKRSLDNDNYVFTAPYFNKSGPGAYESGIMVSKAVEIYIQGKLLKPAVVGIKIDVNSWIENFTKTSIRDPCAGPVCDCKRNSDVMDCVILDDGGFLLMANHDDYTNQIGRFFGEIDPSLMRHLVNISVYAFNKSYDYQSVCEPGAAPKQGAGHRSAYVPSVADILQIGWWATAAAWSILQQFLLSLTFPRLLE
T1 sequence (P54289 957-1103 limits assumed): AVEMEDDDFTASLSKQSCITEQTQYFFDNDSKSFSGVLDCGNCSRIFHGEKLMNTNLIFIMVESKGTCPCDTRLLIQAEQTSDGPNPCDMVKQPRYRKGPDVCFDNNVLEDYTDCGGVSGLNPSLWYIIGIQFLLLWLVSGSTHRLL
T1 sequence (Q08289 whole entry): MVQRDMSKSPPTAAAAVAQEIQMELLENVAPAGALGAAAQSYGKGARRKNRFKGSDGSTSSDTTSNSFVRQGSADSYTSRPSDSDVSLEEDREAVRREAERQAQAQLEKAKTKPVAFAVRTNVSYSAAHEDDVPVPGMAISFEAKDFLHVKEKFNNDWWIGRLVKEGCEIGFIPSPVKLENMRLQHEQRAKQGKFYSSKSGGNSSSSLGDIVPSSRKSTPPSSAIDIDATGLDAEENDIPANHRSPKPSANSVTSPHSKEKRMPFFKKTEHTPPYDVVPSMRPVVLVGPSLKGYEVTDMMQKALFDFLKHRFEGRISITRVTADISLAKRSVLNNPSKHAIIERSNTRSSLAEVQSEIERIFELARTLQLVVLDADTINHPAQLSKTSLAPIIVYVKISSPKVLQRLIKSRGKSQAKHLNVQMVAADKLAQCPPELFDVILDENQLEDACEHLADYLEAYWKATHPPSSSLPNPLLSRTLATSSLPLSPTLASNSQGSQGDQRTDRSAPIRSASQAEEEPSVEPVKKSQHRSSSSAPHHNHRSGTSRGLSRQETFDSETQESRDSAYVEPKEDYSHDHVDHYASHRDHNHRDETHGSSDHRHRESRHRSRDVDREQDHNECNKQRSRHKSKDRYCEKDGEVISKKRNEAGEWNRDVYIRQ
T1 sequence (Q13936 whole entry): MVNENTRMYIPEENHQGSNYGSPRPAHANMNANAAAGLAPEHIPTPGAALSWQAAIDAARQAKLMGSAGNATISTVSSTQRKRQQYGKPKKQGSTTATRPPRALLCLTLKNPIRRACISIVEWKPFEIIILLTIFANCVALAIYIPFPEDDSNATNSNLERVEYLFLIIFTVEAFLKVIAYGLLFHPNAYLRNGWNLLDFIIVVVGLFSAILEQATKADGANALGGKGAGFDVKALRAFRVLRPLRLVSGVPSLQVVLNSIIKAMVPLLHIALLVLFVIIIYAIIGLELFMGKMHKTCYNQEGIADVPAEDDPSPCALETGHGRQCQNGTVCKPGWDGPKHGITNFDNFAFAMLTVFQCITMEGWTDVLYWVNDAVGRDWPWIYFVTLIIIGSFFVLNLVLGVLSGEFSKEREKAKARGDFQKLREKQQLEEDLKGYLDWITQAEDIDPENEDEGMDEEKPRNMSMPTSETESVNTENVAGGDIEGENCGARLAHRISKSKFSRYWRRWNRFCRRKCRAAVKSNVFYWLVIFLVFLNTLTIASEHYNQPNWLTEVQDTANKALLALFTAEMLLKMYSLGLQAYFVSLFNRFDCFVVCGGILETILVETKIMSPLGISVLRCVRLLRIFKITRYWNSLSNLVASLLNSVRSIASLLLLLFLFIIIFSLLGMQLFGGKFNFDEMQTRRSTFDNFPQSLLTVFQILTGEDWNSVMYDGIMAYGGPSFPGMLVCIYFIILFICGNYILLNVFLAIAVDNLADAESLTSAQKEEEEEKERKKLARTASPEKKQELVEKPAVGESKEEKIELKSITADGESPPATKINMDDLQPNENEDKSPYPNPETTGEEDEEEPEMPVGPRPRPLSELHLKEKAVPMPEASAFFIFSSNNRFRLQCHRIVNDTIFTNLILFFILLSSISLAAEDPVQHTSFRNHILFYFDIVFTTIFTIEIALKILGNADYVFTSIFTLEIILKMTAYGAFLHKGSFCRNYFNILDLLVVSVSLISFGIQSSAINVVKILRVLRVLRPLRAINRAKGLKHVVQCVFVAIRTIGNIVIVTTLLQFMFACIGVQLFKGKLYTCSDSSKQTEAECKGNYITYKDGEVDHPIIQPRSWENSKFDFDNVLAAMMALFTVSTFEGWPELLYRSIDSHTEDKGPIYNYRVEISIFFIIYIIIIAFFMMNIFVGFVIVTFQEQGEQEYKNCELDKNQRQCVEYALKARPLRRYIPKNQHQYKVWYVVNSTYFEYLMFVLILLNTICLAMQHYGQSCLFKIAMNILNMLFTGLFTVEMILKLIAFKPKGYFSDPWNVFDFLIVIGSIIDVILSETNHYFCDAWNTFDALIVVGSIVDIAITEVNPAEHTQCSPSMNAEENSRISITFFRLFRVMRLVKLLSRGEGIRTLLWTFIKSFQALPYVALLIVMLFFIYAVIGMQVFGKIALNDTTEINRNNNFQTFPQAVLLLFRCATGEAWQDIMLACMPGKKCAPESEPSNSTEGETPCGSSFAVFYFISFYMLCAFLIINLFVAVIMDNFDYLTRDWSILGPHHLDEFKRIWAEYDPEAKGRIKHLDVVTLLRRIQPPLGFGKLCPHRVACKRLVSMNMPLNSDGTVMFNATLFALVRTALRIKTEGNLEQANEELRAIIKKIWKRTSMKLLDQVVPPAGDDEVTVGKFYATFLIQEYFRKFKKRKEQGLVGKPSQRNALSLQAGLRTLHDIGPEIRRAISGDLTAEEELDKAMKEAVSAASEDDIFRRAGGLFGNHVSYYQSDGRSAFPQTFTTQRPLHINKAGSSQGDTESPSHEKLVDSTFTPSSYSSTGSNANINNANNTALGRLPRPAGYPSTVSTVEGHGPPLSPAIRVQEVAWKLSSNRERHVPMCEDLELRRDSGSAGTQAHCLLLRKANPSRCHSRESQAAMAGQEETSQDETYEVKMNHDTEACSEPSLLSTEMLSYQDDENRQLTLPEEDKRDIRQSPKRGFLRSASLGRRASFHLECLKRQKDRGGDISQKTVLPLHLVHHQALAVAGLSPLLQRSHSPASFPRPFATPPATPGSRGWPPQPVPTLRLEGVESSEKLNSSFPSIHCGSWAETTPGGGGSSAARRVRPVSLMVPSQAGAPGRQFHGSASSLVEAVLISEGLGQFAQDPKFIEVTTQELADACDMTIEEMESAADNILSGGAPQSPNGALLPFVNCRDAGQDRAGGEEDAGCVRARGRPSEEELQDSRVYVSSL
Chain of L-type calcium channel alpha-1c/beta-2/alpha2delta-1 (Homo sapiens, UniProt P54289+Q08289+Q13936) (P54289 25-956 limits assumed): as the sequence (P54289 25-956 limits assumed) above
Chain of L-type calcium channel alpha-1c/beta-2/alpha2delta-1 (Homo sapiens, UniProt P54289+Q08289+Q13936) (P54289 957-1103 limits assumed): as the sequence (P54289 957-1103 limits assumed) above
Chain of L-type calcium channel alpha-1c/beta-2/alpha2delta-1 (Homo sapiens, UniProt P54289+Q08289+Q13936) (Q08289 whole entry): as the sequence (Q08289 whole entry) above
Chain of L-type calcium channel alpha-1c/beta-2/alpha2delta-1 (Homo sapiens, UniProt P54289+Q08289+Q13936) (Q13936 whole entry): as the sequence (Q13936 whole entry) above

`CC(C)[Si](C#CC#C[C@@H](O)C1CCCC1)(C(C)C)C(C)C`: the viability at 40 µM in data set [1] came out at 65%. Moreover, the viability at 20 µM in data set [2] is 66%.
With `CCCCCCCCC[C@@H](O)C#CC#C[Si](C(C)C)(C(C)C)C(C)C`, the viability at 5 µM in data set [3] was 49.4%. Moreover, the viability at 10 µM in data set [4] turned out to be 47.8%. The viability at 100 µM in data set [5] amounted to 37.6%. In addition, the viability at 40 µM in data set [6] stood at 43.5%. In data set [7], the viability at 80 µM came to 39.5%. Further, the viability at 20 µM in data set [8] came out at 46.2%.
Turning to `CC(C)[Si](C#CC#C[C@H](O)c1ccccc1)(C(C)C)C(C)C`, the viability at 1 µM in data set [9] is at most 96%. Also, the viability at 5 µM in [3] worked out at 60.1%; in data set [13], 60%. Also, the inhibition at 100 µM in data set [10] amounted to 79.7%. Also, the viability at 10 µM in data set [4] turned out to be 66.6%; in data set [15], 67%. Also, the viability at 100 µM in [5] worked out at 51.9%. The inhibition at 10 µM in data set [11] came to 7.7%. In addition, in data set [12], the IC50 was found to be 41.3 µM. In addition, in [6], the viability at 40 µM is 58.2%. Moreover, the Activity is 124 U/mg in [14], 132 U/L in [16] and 47 nmol/mL in [17]. The viability at 80 µM in data set [7] turned out to be 53%. For the same compound, the inhibition at 30 µM in data set [18] worked out at 38.6%. In addition, the viability at 20 µM in data set [8] is 58%.
On to `C#CC#C[C@H](O)c1ccccc1`, for which the viability at 5 µM in [3] was determined as 47.8%. Besides, the viability at 10 µM in data set [4] is 52.4%. Further, the viability at 100 µM in [5] was determined as 43.5%. Further, the viability at 40 µM in [6] is 49.9%. In addition, in [7], the viability at 80 µM was determined as 47.5%. Further, the viability at 20 µM in data set [8] stood at 55%.
For the compound `C=C[C@@H](O)C#CC#CC/C=C\CCCCCCC`, the Activity in data set [19] is 211 U/L; in data set [21], “Active”; in data set [17], 68 nmol/mL. In addition, the inhibition at 100 µM in data set [10] is 61.6%. In addition, in data set [11], the inhibition at 10 µM turned out to be 7.9%. The Survival in data set [20] is 59%. Moreover, the IC50 in data set [12] was determined as 41.3 µM. Also, in data set [18], the inhibition at 30 µM stood at 28.1%.
Turning to `COc1cccc([C@@H](O)C#CC#C[Si](C(C)C)(C(C)C)C(C)C)c1`, the viability at 40 µM in data set [1] is 65%. For the same compound, the viability at 20 µM in [2] is 61%.
As to `CC(C)[Si](C#CC#C[C@H](O)c1cccc(F)c1)(C(C)C)C(C)C`, in [22], the result was Active. The viability at 5 µM in [13] was 83%. Also, the Activity was 124 U/mg in data set [14], 132 U/L in data set [16] and 53 nmol/mL in data set [17]. For the same compound, the viability at 10 µM in data set [15] is 76%.
For `CCCCCCCCC[C@H](C#CC#C[C@H](O)c1ccccc1)OC(=O)c1ccccc1`, in data set [3], the viability at 5 µM was found to be 65.6%. Moreover, in [4], the viability at 10 µM was 63.7%. The viability at 100 µM in [5] is 31.3%. Also, in [6], the viability at 40 µM stood at 51.7%. Besides, the viability at 80 µM in [7] is 36.2%. Also, the viability at 20 µM in data set [8] is 61.3%.
In the case of `CCCCCCCCC[C@H](C#CC#C[Si](C(C)C)(C(C)C)C(C)C)OC(=O)c1ccccc1`, the viability at 5 µM in [3] was 50.4%. Also, in data set [4], the viability at 10 µM is 47.9%. In addition, the viability at 100 µM in data set [5] stood at 43.9%. For the same compound, in data set [6], the viability at 40 µM was found to be 46.4%. The viability at 80 µM in data set [7] was determined as 46.4%. In [8], the viability at 20 µM was 47.5%.
